Laboratory results: ChEMBL document CHEMBL4392836, “Second-generation aryl isonitrile compounds targeting multidrug-resistant Staphylococcus aureus” (Bioorg Med Chem, 2019)
≈ marks a conversion by molar mass, not a printed value. Calls of active or inactive are those of the source. The calls are words filed in the database; no cut-off is given here.

Experiments:
Staphylococcus aureus [1] = assay: Antibacterial activity against methicillin-resistant Staphylococcus aureus NRS123 USA400 after 18 to 24 hrs by broth microdilution assay; format: functional
In short: (§1)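 CLSI broth microdilution with modifications. Bacteria cultured in TSB and exposed to compounds or control antibiotics in triplicate. Plates incubated aerobically at 37 °C for 18–24 h. MIC is the lowest concentration preventing visible growth.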

Escherichia coli [2] = assay: Antibacterial activity against Escherichia coli BW25113 after 18 to 24 hrs in presence of colistin by broth microdilution method; format: functional
In short: (§2)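 To permeabilize the outer membrane, CLSI broth microdilution in TSB (triplicate) was run with subinhibitory colistin: ¼ × MIC for A. baumannii, E. cloacae and E. coli strains, and P. aeruginosa; ½ × MIC for K. pneumoniae. Plates incubated aerobically at 37 °C for 18–24 h. MIC taken as the lowest concentration with no visible growth.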

Enterobacter cloacae [3] = assay: Antibacterial activity against Enterobacter cloacae BAA1134 after 18 to 24 hrs in presence of colistin by broth microdilution assay; format: functional; in short: as §2
Streptococcus pneumoniae = assay: Antibacterial activity against penicillin-resistant Streptococcus pneumoniae ATCC 700677 after 18 to 24 hrs by broth microdilution assay; format: functional
In short: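 CLSI broth microdilution with modifications. Bacteria exposed to compounds in triplicate and incubated at 37 °C with 5% CO₂ for 18–24 h. MIC is the lowest concentration preventing visible growth.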

Escherichia coli [4] = assay: Antibacterial activity against AcrAB-TolC deficient Escherichia coli […] after 18 to 24 hrs in absence of colistin by broth microdilution method; format: functional
In short: (§3)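 Broth microdilution MIC per CLSI guidelines with modifications. Bacteria grown in TSB and exposed to compounds or control antibiotics in triplicate. Plates incubated aerobically at 37 °C for 18–24 h. MIC taken as the lowest concentration with no visible growth.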

Staphylococcus aureus [5] = assay: Antibacterial activity against methicillin-resistant Staphylococcus aureus USA300 infected in Balb/c mouse assessed as reduction in bacterial burden in wounded skin area at 2% administered topically twice daily for 5 consecutive days measured 12 hrs post last dose relative to control; format: functional; parameters: scale not given: the % may be the effect or the level left
In short: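 Eight-week-old female Balb/c mice (n = 5 per group) received an intradermal injection of 40 μL of 1.32 × 10⁹ CFU/mL MRSA USA300. From abscess formation (~48 h), a 2% suspension in petroleum jelly was applied topically twice daily for 5 days, with a vehicle-only group. Mice were euthanized 12 h after the last dose. Wounds were homogenized in PBS, serially diluted and plated on mannitol salt agar (≥16 h, 37 °C). CFU reduction was calculated against vehicle.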

Staphylococcus aureus [6] = assay: Bacteriostatic activity against methicillin-resistant Staphylococcus aureus USA400 NRS123 at 4 times MIC measured after 24 hrs by time-kill assay; format: functional, organism-based
Klebsiella pneumoniae [7] = assay: Antibacterial activity against Klebsiella pneumoniae ATCC BAA-1705 after 18 to 24 hrs in presence of colistin by broth microdilution assay; format: functional; in short: as §2
Escherichia coli [8] = assay: Antibacterial activity against AcrAB-TolC deficient Escherichia coli […] after 18 to 24 hrs in presence of colistin by broth microdilution method; format: functional; in short: as §2
Staphylococcus aureus [9] = assay: Antibacterial activity against vancomycin-resistant Staphylococcus aureus VRS10 after 18 to 24 hrs by broth microdilution assay; format: functional; in short: as §1
[10] = Toxicity in wounded skin area of Balb/c mouse infected with methicillin-resistant Staphylococcus aureus USA300 at 2% administered topically twice daily for 5 consecutive days measured 4 times daily during compound dosing; settings: in vivo, topical_or_ocular
In short: (§4)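 Female Balb/c mice with intradermal MRSA USA300 abscesses were treated topically twice daily for 5 days with a 2% suspension in petroleum jelly, alongside a vehicle group. Mice were checked at least four times daily during infection and treatment for adverse reactions. Wounds were examined for inflammation and toxicity.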

[11] = tested on: Staphylococcus epidermidis; assay: Antibacterial activity against methicillin-resistant Staphylococcus epidermidis NRS101 after 18 to 24 hrs by broth microdilution assay; format: functional; in short: as §1
Mus musculus = assay: Induction of inflammation in wounded skin area of Balb/c mouse infected with methicillin-resistant Staphylococcus aureus USA300 at 2% administered topically twice daily for 5 consecutive days measured 4 times daily during compound dosing; format: organism-based; settings: in vivo, topical_or_ocular; in short: as §4
Klebsiella pneumoniae [12] = assay: Antibacterial activity against Klebsiella pneumoniae ATCC BAA-1705 after 18 to 24 hrs by broth microdilution assay; format: functional; in short: as §3
Enterobacter cloacae [13] = assay: Antibacterial activity against Enterobacter cloacae BAA1134 after 18 to 24 hrs by broth microdilution assay; format: functional; in short: as §3
Acinetobacter baumannii [14] = assay: Antibacterial activity against Acinetobacter baumannii BAA1605 after 18 to 24 hrs by broth microdilution assay; format: functional; in short: as §3
Staphylococcus aureus [15] = assay: Antibacterial activity against methicillin-sensitive Staphylococcus aureus NRS107 after 18 to 24 hrs by broth microdilution assay; format: functional; in short: as §1
Staphylococcus aureus [16] = assay: Antibacterial activity against vancomycin-resistant Staphylococcus aureus VRS11a after 18 to 24 hrs by broth microdilution assay; format: functional; in short: as §1
Enterococcus faecium = assay: Antibacterial activity against vancomycin-resistant Enterococcus faecium ATCC 700221 after 18 to 24 hrs by broth microdilution assay; format: functional
In short: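 Broth microdilution per CLSI with modifications. Cultured in BHI and exposed to compounds in triplicate. Incubated aerobically at 37 °C for 18–24 h. MIC read as the lowest concentration with no visible growth.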

Pseudomonas aeruginosa [17] = assay: Antibacterial activity against Pseudomonas aeruginosa ATCC 15442 after 18 to 24 hrs by broth microdilution assay; format: functional; in short: as §3
Staphylococcus aureus [18] = assay: Antibacterial activity against methicillin-resistant Staphylococcus aureus NRS385 USA500 after 18 to 24 hrs by broth microdilution assay; format: functional; in short: as §1
Staphylococcus aureus [19] = assay: Antibacterial activity against methicillin-resistant Staphylococcus aureus USA300 NRS384 after 18 to 24 hrs by broth microdilution assay; format: functional; in short: as §1
Escherichia coli [20] = assay: Antibacterial activity against Escherichia coli BW25113 after 18 to 24 hrs in absence of colistin by broth microdilution method; format: functional; in short: as §3
[21] = Cytotoxicity against human HaCaT cells assessed as cell viability at 128 uM measured after 24 hrs by MTS assay; format: cell-based; settings: read-out: Activity
In short: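 HaCaT keratinocytes grown in DMEM with 10% FBS at 37 °C, 5% CO₂. Compounds tested at 16, 32, 64 and 128 µM in triplicate for 24 h; controls received matching DMSO. Viability expressed as percent of DMSO-treated cells (mean ± SD).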

Pseudomonas aeruginosa [22] = assay: Antibacterial activity against Pseudomonas aeruginosa ATCC 15442 after 18 to 24 hrs in presence of colistin by broth microdilution assay; format: functional; in short: as §2
Acinetobacter baumannii [23] = assay: Antibacterial activity against Acinetobacter baumannii BAA1605 after 18 to 24 hrs in presence of colistin by broth microdilution assay; format: functional; in short: as §2
Staphylococcus aureus [24] = assay: Antibacterial activity against methicillin-resistant Staphylococcus aureus NRS119 after 18 to 24 hrs by broth microdilution assay; format: functional; in short: as §1

Question: With `COc1cc(/C=C/c2ccc(C#N)cc2)cc(OC)c1` as the molecule, how does the MIC (Staphylococcus aureus [1]) read?
Answer: Its MIC is 64 µM (≈ 17 µg/mL).

Question: For `N#Cc1ccc(/C=C/c2ccc(C#N)cc2)cc1`, which MIC (Staphylococcus aureus [1]) is on record?
Answer: The MIC was 8 µM (≈ 1.84 µg/mL).

Question: What about the MIC (Escherichia coli [2]) of the same molecule?
Answer: The MIC was > 64 µM.

Question: And the MIC (Enterobacter cloacae [3])?
Answer: The MIC was 4 µM.

Question: What about the MIC (Streptococcus pneumoniae) of the same molecule?
Answer: Its MIC is 8 µM (≈ 1.84 µg/mL).

Question: And the MIC (Escherichia coli [4])?
Answer: Its MIC is > 64 µM.

Question: What about the Activity (Staphylococcus aureus [5]) of the same molecule?
Answer: The Activity was 79.02%.

Question: What about the Activity (Staphylococcus aureus [6]) of the same molecule?
Answer: Its Activity is “Active”.

Question: And the MIC (Klebsiella pneumoniae [7])?
Answer: The MIC was > 64 µM.

Question: What about the MIC (Escherichia coli [8]) of the same molecule?
Answer: Its MIC is > 64 µM.

Question: And the MIC (Staphylococcus aureus [9])?
Answer: Its MIC is 8 µM (≈ 1.84 µg/mL).

Question: What about the Activity [10] of the same molecule?
Answer: The Activity was “Non-Toxic”.

Question: And the MIC [11]?
Answer: Its MIC is 1 µM (≈ 0.23 µg/mL).

Question: And the Activity (Mus musculus)?
Answer: Its Activity is “Non-Toxic”.

Question: What about the MIC (Klebsiella pneumoniae [12]) of the same molecule?
Answer: Its MIC is > 64 µM.

Question: And the MIC (Enterobacter cloacae [13])?
Answer: Its MIC is > 64 µM.

Question: What about the MIC (Acinetobacter baumannii [14]) of the same molecule?
Answer: The MIC was > 64 µM.

Question: What about the MIC (Staphylococcus aureus [15]) of the same molecule?
Answer: The MIC was 4 µM (≈ 0.921 µg/mL).

Question: What about the MIC (Staphylococcus aureus [16]) of the same molecule?
Answer: The MIC was 8 µM (≈ 1.84 µg/mL).

Question: What about the MIC (Enterococcus faecium) of the same molecule?
Answer: The MIC was > 64 µM.

Question: What about the MIC (Pseudomonas aeruginosa [17]) of the same molecule?
Answer: Its MIC is > 64 µM.

Question: And the MIC (Staphylococcus aureus [18])?
Answer: The MIC was 8 µM (≈ 1.84 µg/mL).

Question: And the MIC (Staphylococcus aureus [19])?
Answer: The MIC was 2 µM (≈ 0.461 µg/mL).

Question: And the MIC (Escherichia coli [20])?
Answer: The MIC was > 64 µM.

Question: And the viability at 24 h, 128 µM [21]?
Answer: Its viability at 24 h, 128 µM is > 90%.

Question: What about the MIC (Pseudomonas aeruginosa [22]) of the same molecule?
Answer: The MIC was > 64 µM.

Question: What about the MIC (Acinetobacter baumannii [23]) of the same molecule?
Answer: Its MIC is 16 µM.

Question: What about the MIC (Staphylococcus aureus [24]) of the same molecule?
Answer: The MIC was 1 µM (≈ 0.23 µg/mL).

Question: Which MIC (Staphylococcus aureus [1]) does the source give for `N#Cc1ccc(/C=C/c2ccc(F)cc2)cc1` here?
Answer: Its MIC is 64 µM (≈ 14.3 µg/mL).

Question: Which MIC (Staphylococcus aureus [19]) does the source give for `N#Cc1ccccc1/C=C/c1ccccc1` here?
Answer: Its MIC is 4 µM (≈ 0.821 µg/mL).

Question: And the MIC (Staphylococcus aureus [24])?
Answer: Its MIC is 4 µM (≈ 0.821 µg/mL).

Question: For `CC/C(=C\c1ccccc1C#N)c1ccccc1`, which MIC (Staphylococcus aureus [19]) is on record?
Answer: The MIC was 4 µM (≈ 0.933 µg/mL).

Question: Which MIC (Staphylococcus aureus [1]) does the source give for `N#Cc1ccc(/C=C/c2ccco2)cc1` here?
Answer: Its MIC is 32 µM (≈ 6.25 µg/mL).

Question: With `N#Cc1ccc(/C=C/c2ccc3ccccc3n2)cc1` as the molecule, how does the MIC (Staphylococcus aureus [1]) read?
Answer: The MIC was 8 µM (≈ 2.05 µg/mL).

Question: What about the MIC (Staphylococcus aureus [9]) of the same molecule?
Answer: Its MIC is 32 µM (≈ 8.2 µg/mL).

Question: What about the MIC (Staphylococcus aureus [19]) of the same molecule?
Answer: Its MIC is 4 µM (≈ 1.03 µg/mL).

Question: What about the MIC (Staphylococcus aureus [24]) of the same molecule?
Answer: The MIC was 4 µM (≈ 1.03 µg/mL).

Question: For `N#Cc1ccc(/C=C/c2ccnc3ccccc23)cc1`, which MIC (Staphylococcus aureus [1]) is on record?
Answer: Its MIC is > 64 µM.

Question: Which MIC (Staphylococcus aureus [1]) does the source give for `N#Cc1ccc(CCc2ccc(C#N)cc2)cc1` here?
Answer: Its MIC is > 64 µM.

Question: Which MIC (Staphylococcus aureus [1]) does the source give for `N#Cc1ccc(CCc2cccnc2)cc1` here?
Answer: The MIC was > 64 µM.

Question: For `N#Cc1ccc(CCC2CCc3ccccc3N2)cc1` (configuration not stated), which MIC (Staphylococcus aureus [1]) is on record?
Answer: Its MIC is 16 µM (≈ 4.2 µg/mL).

Question: Which MIC (Staphylococcus aureus [1]) does the source give for `N#Cc1ccc(/C=C/c2ccc(Cl)c(Cl)c2)cc1` here?
Answer: The MIC was > 64 µM.
